Tested on: MS2 coat protein
Assay: apparent Kd, MS2 coat protein; higher = weaker binding; RNA-MaP array; FMN 200 µM where present
Outline: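 Designs on Illumina sequencing-chip clusters, transcribed by stalled E. coli RNA polymerase, were exposed to SNAP-549-labelled MS2 coat protein in doubling steps from 0.7 or 1.5 nM up to 3 µM, without and then with constant ligand. The buffer held 100 mM Tris-HCl pH 7.5, 80 mM KCl, 4 mM MgCl2, BSA, DTT, yeast tRNA and Tween-20. Apparent Kd values are medians of filtered per-cluster binding-curve fits to green signal normalised to red-channel RNA signal and control-cluster median Fmax.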

[1] = designed as: ON switch for flavin mononucleotide, no ligand
[2] = ligand present: flavin mononucleotide, designed as: ON switch for flavin mononucleotide
[3] = designed as: OFF switch for flavin mononucleotide, no ligand
[4] = ligand present: flavin mononucleotide, designed as: OFF switch for flavin mononucleotide

| Sequence | apparent Kd [1] | apparent Kd [2] | apparent Kd [3] | apparent Kd [4] |
| --- | --- | --- | --- | --- |
| UUGGAAGUCGUAGGAUAUGUAGGAUAUUCCUACAUGAGGAUCACCCAUGUUGACAUGGAAGAAGGACAGAAGGACGAUGUCCAU | 0.642 µM | 0.00699 µM |  |  |
| UUAAUUAACAAGAAGGCUUACAUGAGGAUCACCCAUGUUGUACAUGGAUAAAGAGGAUAUUGCUAAUAAUUAUUUUUCUUAAUU |  |  | 0.0921 µM | 0.0575 µM |
| GGAUAGGACAGAGGAUAUACGUGCUAGAGAUACUAGCAUAAUUUCCUCACAUGAGGAUCACCCAUGUAGAAGGCUGUCCUAUCG |  |  | 0.00678 µM | 0.0467 µM |
| ACAUGAGGAUCACCCAUGUGAAAGAAAUGGCUGACUUUGAGCUAGGAUAUUUGUGCAUAUCAAACGAAGAAGGAGCAUUACUGG |  |  | 0.0222 µM | 0.021 µM |
| AUCUCAGGACGAGGAUAUCAAUACAUGAGGAUCACCCAUGUAUGAUUACUGUGAUCCUCUAAGGCUGAGAAGGCGUCCCAAUUA |  |  | 0.0204 µM | 0.00837 µM |
| CCGGCUGCCGUGAGGAUAUGCCCGCGCGCCCGCGGGCAGAAGGCACAUGAGGAUCACCCAUGUCCUGCGGUCCC |  |  | 0.0174 µM | 0.0199 µM |
| GGACAUGGGAAACCACAUGGAGAUAAGGAUAUAUAGAUGACAUGAGGAUCACCCAUGUAUGGCGAAUAGAAGGUAUGAGUGUGA | 0.153 µM | 0.0163 µM |  |  |
| AGCUGUGGCCGAGGAUAUCUAAACCUCGAAAACGAAAUAUAAUCGAACAUGAGGAUCACCCAUGUAGAGAAGGCGGUCUCAGCA |  |  | 0.0696 µM | 0.211 µM |
| AACAUGGCAGAGGAUAUAGGACGCUGGCAUAAACUAGAAGGCUGCACAUGAGGAUCACCCAUGUGUUCCUAAAC |  |  | 0.0217 µM | 0.0394 µM |
| CCAACGUACAAUUUAGAUCUACAUGAGGAUCACCCAUGUACGGAGGAUAUCAGCUCGAAUAGAGCUGAGAAGGCCGAAUUAAUU | 0.371 µM | 0.0894 µM |  |  |
| AAGGAGUUAGGAUAUGCUGCUCGUCACUUGCGUGAUGAGUAGCAGAAGGGACAUGAGGAUCACCCAUGUAAAAA |  |  | 0.0453 µM | 0.0212 µM |
| UUAUUUUUACAGAAGGUUUAAUAAUAUGUAUGAGAAGGAUAUGUAACAUGAGGAUCACCCAUGUUUUAUUUAUAUGAGGUUCAU |  |  | 0.0108 µM | 0.00927 µM |
| UAGUUAUUCACAGGAUAUCGCCUCUUAUUACAUGAGGAUCACCCAUGUUUAUUUUGUUACAUGUUCGAGAAGGGUGUAGCCGUU |  |  | 0.345 µM | 0.375 µM |
| UGAGCAGAAGGAUAUGCGUAAUGGCCGUGAGGCCUAGAUCUACAUGAGGAUCACCCAUGUAGAAGGUCUGUUCU |  |  | 0.0154 µM | 0.0152 µM |
| CAAGCCAUUCGCAACUGCCGGCCGCAGGAUAUGGGUCGUUUAUACAUGAGGAUCACCCAUGUCGCCUAGAAGGGCGGCUGGGUC | 0.26 µM | 0.0389 µM |  |  |
| UAAACACCCUCAUGUACCUGAGGACAUGAGGAUCACCCAUGUAAGGAUAUAGCCAUUAAAUCUAACUAGAAGGUAUAGGAAAUC |  |  | 0.865 µM | 0.529 µM |
| GUGAGGUAAGGAUAUAGGAGAAAAGAUAAGGUAUGAGAGUUCUAGAAGGUACAUGAGGAUCACCCAUGUUAGGG |  |  | 0.224 µM | 0.193 µM |
| UUGCCUCAGAACAUGAGGAUCACCCAUGUGCUGCGGGCAACGUAGGAUAUGAUGGUAUGAUACCGUCAGAAGGAUGAUGGUACC | 0.00586 µM | 0.00532 µM |  |  |
| AUUUGUAAUACAGGAUAUGUUAGUUUACAGUAGAUUGGUUAUUACUCAACUACAGAAGGGUAGUACAUGAGGAUCACCCAUGUA | 0.0207 µM | 0.0148 µM |  |  |
| AUACAUGAGGAUCACCCAUGUUACUGGGUCUUUUUAGAACGUAGAAGGAUGUUUUUAUACAUAACAUAGGAUAUACAAUAUUGU |  |  | 0.0518 µM | 0.0489 µM |
| AACAUGAGGAUCACCCAUGUACGCUGUAAUUACUCGCGUUGGCAGGAUAUGGGUUGGCUUCCGUCCCAGAAGGGUCAAGAUAAA | 0.253 µM | 0.105 µM |  |  |
| UUGUUCUGAGGAUAUACAUGAGGAUCACCCAUGUGUUUCUGCUUGGUGUCUUGCGUUUGUAGAAGGCUGUUCUC |  |  | 0.0265 µM | 0.028 µM |
| GGUCGUCACAUUAACAUGAGGAUCACCCAUGUCAAAAGACAUGAGGAUAUGCAUCCUAAUUGGAUGCAGAAGGCAUGGACGACC | 0.507 µM | 0.0327 µM |  |  |
| UUCGUGUAAGGAUAUACGACCCAUCCCAUUGGGAUGGACACGUAGAAGGUACAUGAGGAUCACCCAUGUGCUCC |  |  | 0.0273 µM | 0.135 µM |
| GGUUGUCAUAGUCAUCCUUUCCGUACAUGAGGAUCACCCAUGUAGGAUAUGCUACUCACGGUGUGGCAGAAGGGCGUGUGUCUU |  |  | 0.0179 µM | 0.0199 µM |
| AACCUAUUACAGAAGGCCAGCUACAUGAGGAUCACCCAUGUCGAGUCAUGGAGGAUAUGUAGUAACCUGCACGCGGGCGGAUAC | 0.0507 µM | 0.00718 µM |  |  |
| GACCUGAGUAAUAAUGUAGAAAUACAUGAGGAUCACCCAUGUAAGGAUAUGCAGUGGAAUACACUGCAGAAGGUACAUCUCAGG |  |  | 0.0166 µM | 0.0296 µM |
| GAGUGACAUGAGGAUCACCCAUGUGAGGAUAUCGGACGGACCAAAUUAACAACACCCGCGAGAAGGCACAUCGG |  |  | 0.163 µM | 0.123 µM |

| Sequence | apparent Kd [1] | apparent Kd [2] | apparent Kd [3] | apparent Kd [4] |
| --- | --- | --- | --- | --- |
| GAAUUAAAGAUCCAAUUUUACAACAUGAGGAUCACCCAUGUGCAGGAUAUCGUGUGUUUUAUAUUCGAGAAGGGCAAAUACAUU |  |  | 0.1 µM | 0.187 µM |
| UGGUACAUGGGAGGAUAUGGGUUGAUAACAUGAGGAUCACCCAUGUUAAUGCCGAAAGGCAAGAACUAGAAGGCCCAUGUACCU | 0.41 µM | 0.0302 µM |  |  |
| AUCAGCUCGUCAGGAUAUACGUCUCUGCGUCAGCAGUGUGGUAAGAUCACAUGAGGAUCACCCAUGUAGAAGGGACGAGCUGAU |  |  | 0.0428 µM | 0.691 µM |
| AACAUGAGGAUCACCCAUGUCCCACCAGAAGGCUGGCGGUGGUAGGAAAGGCUACGACAAAUAACAGAGGAUAUGGUGAAUGCA | 0.0889 µM | 0.0208 µM |  |  |
| UGAUAGGACAGAGGAUAUACGUGCUAGAGAUACUAGCUACAAAUCCUUACAUGAGGAUCACCCAUGUAGAAGGCUGUCCUAUCU |  |  | 0.0193 µM | 0.0394 µM |
| CCGCAAAUGCAGGAUAUCGUAUCGGAUACGAUACGAGAAGGGCGUACAUGAGGAUCACCCAUGUGUCCUAGCGG |  |  | 0.0164 µM | 0.0233 µM |
| GUUUUCGCAGGAUAUUAGAGUUUUUACAUGAGGAUCACCCAUGUUAAUUGGGUUAAUGUCUAAGAAGGGCGAUGUA |  |  | 0.0676 µM | 0.101 µM |
| GUACUGACAGGAUAUACAUGAGGAUCACCCAUGUCCUUAUGCUGACAAAAGUCAGCGUGUAGAAGGGUCUGUAC |  |  | 0.141 µM | 0.385 µM |
| UUCAGCUCGUCAGGAUAUACGUCACUGCUUCGGCAGUGUGGUAAGAUCACAUGAGGAUCACCCAUGUAGAAGGGACGAGCUGAG |  |  | 0.0123 µM | 0.312 µM |
| GCCAUCACAUGAGGAUAUGGCACCGUUUCGGUGCCAGAAGGCAUGUCAUAAGACAUGAGGAUCACCCAUGUAGUUAAGAUGGCA |  | 0.0554 µM |  |  |
| AGAUAUAACUCAGGAUAUCAGCAUGGGUAGAUCACAUGAGGAUCACCCAUGUGCAUGUCCCGGCAUGAGAAGGGAGUAACGCAA | 0.0432 µM | 0.0522 µM |  |  |
| CAGUACUGAGGAUAUACAUGAGGAUCACCCAUGUGUUCCAGCUAGGAAACUAGCAUAAGUAGAAGGCAGUACUG |  |  | 0.0212 µM | 0.354 µM |
| AGAGGUCGCACAGGAUAUCAUACAUGAGGAUCACCCAUGUCAGAAAACAAAUGAGAAGGGUGCGCGUUAAUCGCUUGUGAAGAA | 0.0167 µM | 0.0048 µM |  |  |
| UCCUGGCGAGGAUAUACAAUGUUUUUCGCGUGUUGUUGCGAACAUGAGGAUCACCCAUGUAGAAGGUGCUACUG |  |  | 0.278 µM | 0.225 µM |
| AUUUUACAUGAGGAUCACCCAUGUUUUGGUGGAUCAGGAUAUAGAUCGGAUGAGUUCUGGCUAGAAGGGAUAUAUA | 0.0936 µM | 0.0865 µM |  |  |
| UUUAUGUCAGGAUAUACAUGAGGAUCACCCAUGUAUAUCUAAAAAUAUACAUGGGAAUGUAGAAGGGACCUCCU |  |  | 0.053 µM | 0.0463 µM |
| UCUCGAUGUGUAGGAUAUCUGACCACUAUGACAAGAGAAGGGCACAUGAGGAUCACCCAUGUGGAGGACCACUGGUUCAGAUUA |  |  | 0.0409 µM | 0.051 µM |
| AUUAAACAUGAGGAUCACCCAUGUCAACAAAGUCGAGGAUAUGGGCAAUUAAAAUAAGAACCAGAAGGCGAAUAAU | 0.34 µM | 0.0354 µM |  |  |
| AUUUAUAAGUAAGGAUAUCGGUUAUAUUUAAUUCGAGAAGGUACAUGAGGAUCACCCAUGUAAUAAAUAAAUAAAAUUUUUUUU |  |  | 0.0364 µM | 0.0287 µM |
| CUACCUUAUGAGAAGGCGAUCAUGAAACAUGAUCGAGGAUAUCAUGUAAACAUGAGGAUCACCCAUGUAUGGGUAUUAUGGUAU | 0.0915 µM | 0.0254 µM |  |  |
| GCCUGCUGGCGAGGAUAUUCUGUGCGGUUCCGGCUCGUGUCUGUUACAUGAGGAUCACCCAUGUAGGAGAAGGUGUCUGUGGCC |  |  | 0.00475 µM | 0.00501 µM |
| AAAUUUAACGAAGGAUAUGCUUACAUGAGGAUCACCCAUGUGUGCCUUGUGAUGCUGAUUAGGUUGCAGAAGGUCGUAUACAUA |  |  | 0.135 µM | 0.174 µM |
| GUGAGGUCAGGAUAUGCAUGGCGGGACUUGCGUCGUGGCGUGGAGAAGGGACAUGAGGAUCACCCAUGUGGAGA |  |  | 0.073 µM | 0.0631 µM |
| UGUGCGUAUGUGAGGAUAUGCUGGUCCUUGGAUCAGCAGAAGGCACAUGAGGAUCACCCAUGUGGUGUCGUACU |  |  | 0.296 µM | 0.0257 µM |
| AAGUAGGUAGGAUAUGCAUAGAUACAGAUUCAUGUGGAACUACAUGAGGAUCACCCAUGUAGAAGGACCUAAUA |  |  | 0.0211 µM | 0.0296 µM |
| AGCGACCAAGGAUAUACAUGAGGAUCACCCAUGUCGGCGACCUUCCUGGGAUUUCUUAGUAGAAGGUGGUCAAU |  |  | 0.0427 µM | 0.0869 µM |
| CGCAAGUAUACAUGAGGAUCACCCAUGUCAAAUAUGGUAAUCAGAAGGUACAAUUCAAUAUAUAGUAAGGAUAUGAAUUUUGCG | 0.059 µM | 0.0233 µM |  |  |

— the EternaBench riboswitch data
